Data on 21 molecules can be found in ChEMBL document CHEMBL4152240, “Synthesis, cytotoxicity and structure-activity relationship of indolizinoquinolinedione derivatives as DNA topoisomerase IB catalytic inhibitors” (2018).

By GI50 is commonly meant the concentration giving 50% growth inhibition. For orientation: inhibition means the relative decrease from the control value, in per cent.

The source made the active and inactive calls. The rule behind the calls is not given here.

For one experiment, the system named is HCT-116. Nature of the experiment: Cytotoxicity against human HCT116 cells assessed as growth inhibition after 72 hrs by MTT assay. Type of experiment: functional. As to conditions: HCT-116, 72 h. The method in brief: (§1)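 Five-dose MTT growth assay, compounds predissolved in DMSO, 72 h exposure at 37 C. Cells kept in RPMI-1640 or DMEM, 37 C, 5% CO2, passage 3-6. MTT (1 mg/mL in PBS) added for 4 h, formazan dissolved in DMSO, OD 570 nm. GI50 (50% growth inhibition) by nonlinear regression. Means ± SD, at least three repeats.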

Another experiment relates to Huh-7. Nature of the experiment: Cytotoxicity against human HuH7 cells assessed as growth inhibition after 72 hrs by MTT assay. It counts as functional. The following applies: Huh-7, 72 h. The method in brief: as §1
The subject of a further experiment is A549. Nature of the experiment: Cytotoxicity against human A549 cells assessed as growth inhibition after 72 hrs by MTT assay. It counts as functional. The following applies: A549, 72 h. The method in brief:
as §1

Another experiment concerns CCRF-CEM. Nature of the experiment: Cytotoxicity against human CCRF-CEM cells assessed as growth inhibition after 72 hrs by MTT assay. Type of experiment: functional. An outline of the steps: as §1
For orientation: Tetrazolium assays rely on reduction of a dye to a coloured formazan, in cell work by metabolically active cells.

Experiment [1] addresses T1, Topoisomerase I (Bos taurus) (UniProt Q2HPH0).
T1 sequence (whole entry): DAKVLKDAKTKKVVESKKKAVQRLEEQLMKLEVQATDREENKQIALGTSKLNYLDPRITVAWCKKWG
In words: Inhibition of calf thymus TOP1-mediated relaxation of supercoiled pBR322 DNA at 25 uM after 30 mins by agarose gel electrophoresis relative to camptothecin. The method in brief: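 0.5 µg supercoiled pBR322 in buffer (10 mM Tris-HCl pH 7.5, 50 mM KCl, 5 mM MgCl2, BSA, DTT) with 1 unit calf thymus TOP1, with or without compound (0.2-125 µM), 30 min at 37 C. Run on 0.8% agarose/TBE at 4.6 V/cm for 1.5 h, gel red stained. Activity graded in bands (e.g. +++ 81-120%). At least two independent repeats.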

In the next experiment the test system is DU-145. In words: Cytotoxicity against human DU145 cells assessed as growth inhibition after 72 hrs by MTT assay. It counts as functional. The following applies: DU-145, 72 h. The method in brief:
as §1

Experiment [2] has as its system DNA. Nature of the experiment: Induction of unwinding effect of Escherichia coli supercoiled pBR322 DNA at 1 to 9 uM preincubated with DNA for 10 mins followed by excess calf thymus TOP1 addition and measured after 30 mins by agarose gel electrophoresis. Type of experiment: nucleic-acid assay. The method in brief:
(§2)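 Compound (1, 3, 9 µM) preincubated with pBR322 DNA, supercoiled or relaxed, at room temperature for 10 min. Excess TOP1 then added and incubated 30 min at 37 C. Stopped with SDS/proteinase K. Ethidium bromide (0.3-1.2 mg/L) as positive control. Run on 0.8% agarose in TBE at 4.6 V/cm for 1.5 h, stained with gel red, UV visualized.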

The test system of experiment [3] is DNA. Nature of the experiment: Induction of unwinding effect of Escherichia coli relaxed pBR322 DNA at 1 to 9 uM preincubated with DNA for 10 mins followed by excess calf thymus TOP1 addition and measured after 30 mins by agarose gel electrophoresis. Type of experiment: nucleic-acid assay. An outline of the steps:
as §2

As to `CCOC(=O)c1c2c(n3ccc(NC(=O)CCN(C)C)cc13)C(=O)c1ncccc1C2=O`, the GI50 was 1.75 µM with HCT-116; 1.65 µM in the experiment on Huh-7; 19.6 µM with A549; 0.29 µM with CCRF-CEM; 2.27 µM in the experiment on DU-145. In addition, in experiment [1], the inhibition lay in the range of 41 to 80%.
For the molecule `CN(C)CCOC(=O)c1c2c(n3cccc(F)c13)C(=O)c1ncccc1C2=O`, the GI50 in the experiment on HCT-116 was 0.092 µM; with Huh-7, 0.31 µM; in the experiment with A549, 27.2 µM; with CCRF-CEM, 1.09 µM; in the experiment with DU-145, 0.69 µM. Further, the inhibition in experiment [1] lay in the range of 41 to 80%.
Regarding `O=C1c2cccnc2C(=O)c2c1c(C(=O)OCCN1CCOCC1)c1c(Cl)cccn21`, the GI50 worked out at 28.6 µM in the experiment with HCT-116; 30.3 µM in the experiment on Huh-7; 48.6 µM in the experiment with A549; 61.3 µM with CCRF-CEM; 29.5 µM in the experiment on DU-145. The inhibition in experiment [1] fell in the range of 41 to 80%.
For `CCOC(=O)c1c2c(n3ccc(NC(=O)CCN4CCCCC4)cc13)C(=O)c1ncccc1C2=O`, the GI50 was 1.43 µM in the experiment on HCT-116; 1.15 µM with Huh-7; 2.65 µM in the experiment with A549; 0.11 µM in the experiment on CCRF-CEM; 3.12 µM with DU-145. Further, the outcome in the experiment on DNA [2] and with DNA [3] was inactive. Moreover, the inhibition in experiment [1] lay in the range of 81 to 120%.
As for `O=C1c2cccnc2C(=O)c2c1c(C(=O)OCCCN1CCCCC1)c1c(Cl)cccn21`, the GI50 with HCT-116 turned out to be 5.15 µM; in the experiment on Huh-7, 1.32 µM; with A549 it was 0.89 µM; in the experiment with CCRF-CEM, 5.35 µM; in the experiment with DU-145 it was 1.73 µM. Further, the inhibition in experiment [1] lay within 41 to 80%.
For the molecule `O=C1c2cnncc2C(=O)c2c1c(C(=O)OCCN1CCOCC1)c1ccccn21`, the GI50 with HCT-116 worked out at 3.43 µM; in the experiment on Huh-7, 2.92 µM; with A549, 0.86 µM; in the experiment on CCRF-CEM, 1.35 µM; in the experiment with DU-145, 1.22 µM. Further, the outcome with DNA [2] and with DNA [3] was inactive. In experiment [1], the inhibition lay within 81 to 120%.
As to `O=C1c2cccnc2C(=O)c2c1c(C(=O)OCCCN1CCOCC1)c1c(F)cccn21`, the GI50 was 0.038 µM with HCT-116; 0.13 µM in the experiment with Huh-7; 0.23 µM in the experiment with A549; 0.49 µM with CCRF-CEM; 0.25 µM in the experiment with DU-145. For the same molecule, the inhibition in experiment [1] was less than 40%.
For the molecule `O=C1c2cccnc2C(=O)c2c1c(C(=O)OCCN1CCCCC1)c1c(Cl)cccn21`, the GI50 was 0.31 µM with HCT-116; 0.17 µM in the experiment on Huh-7; 0.12 µM in the experiment with A549; 0.39 µM in the experiment on CCRF-CEM; 2.52 µM in the experiment on DU-145. Further, the result in the experiment on DNA [2] and with DNA [3] was Active. In addition, the inhibition in experiment [1] is more than 121%.
For `O=C1c2ncccc2C(=O)c2c1c(C(=O)OCCN1CCOCC1)c1ccccn21`, the 50% growth inhibitory concentration (GI50) in the experiment on HCT-116 stood at 11.1 µM; in the experiment on Huh-7 it was 14.2 µM; with A549 it was 4.52 µM; in the experiment with CCRF-CEM, 70.5 µM; in the experiment on DU-145, 1.2 µM. In addition, the outcome with DNA [2] and in the experiment with DNA [3] was inactive. Moreover, in experiment [1], the inhibition is more than 121%.
Take `CN1CCN(CCOC(=O)c2c3c(n4cccc(F)c24)C(=O)c2ncccc2C3=O)CC1`: the GI50 in the experiment on HCT-116 turned out to be 0.044 µM; in the experiment on Huh-7, 0.11 µM; in the experiment on A549 it was 0.052 µM; in the experiment with CCRF-CEM, 0.45 µM; in the experiment with DU-145, 0.029 µM. Further, in experiment [1], the inhibition was 41 to 80%.
As for `O=C1c2nccnc2C(=O)c2c1c(C(=O)OCCN1CCOCC1)c1ccccn21`, the GI50 in the experiment on HCT-116 was 13.2 µM; in the experiment on Huh-7 it was 7.33 µM; in the experiment with A549, 8.52 µM; in the experiment on CCRF-CEM it was 1.61 µM; in the experiment with DU-145, 2.55 µM. Also, the inhibition in experiment [1] lay within 41 to 80%.
Consider `O=C1c2cccnc2C(=O)c2c1c(C(=O)OCCCN1CCCC1)c1c(Cl)cccn21`, for which the GI50 was determined as 38.2 µM with HCT-116; 12.2 µM with Huh-7; 24.5 µM in the experiment with A549; 85.3 µM in the experiment with CCRF-CEM; 8.32 µM in the experiment with DU-145. For the same molecule, the inhibition in experiment [1] is less than 40%.
Take `CN(C)CCCOC(=O)c1c2c(n3cccc(F)c13)C(=O)c1ncccc1C2=O`: the GI50 with HCT-116 is 0.066 µM; with Huh-7, 0.08 µM; with A549 it was 0.018 µM; with CCRF-CEM, 0.37 µM; in the experiment with DU-145 it was 0.025 µM. Besides, the result in the experiment with DNA [2] and in the experiment on DNA [3] was Active. For the same molecule, the inhibition in experiment [1] fell in the range of 81 to 120%.
For the molecule `CCOC(=O)c1c2c(n3ccccc13)C(=O)c1ncccc1C2=O`, the GI50 with HCT-116 turned out to be 0.33 µM; with Huh-7 it was 0.85 µM; in the experiment with A549, 0.16 µM; in the experiment with CCRF-CEM, 0.68 µM; with DU-145, 0.093 µM. For the same molecule, the result in the experiment with DNA [2] and with DNA [3] was inactive. Besides, the inhibition in experiment [1] is 81 to 120%.
As to `O=C1c2cccnc2C(=O)c2c1c(C(=O)OCCN1CCOCC1)c1c(F)cccn21`, the GI50 turned out to be 0.11 µM in the experiment on HCT-116; 0.57 µM in the experiment with Huh-7; 0.13 µM with A549; 1.1 µM with CCRF-CEM; 0.23 µM in the experiment on DU-145. Further, the inhibition in experiment [1] is less than 40%.
Take `CCOC(=O)c1c2c(n3ccc(NC(=O)CCN4CCOCC4)cc13)C(=O)c1ncccc1C2=O`: the GI50 in the experiment on HCT-116 worked out at 0.3 µM; with Huh-7 it was 0.34 µM; with A549, 9.68 µM; in the experiment on CCRF-CEM, 0.6 µM; in the experiment with DU-145, 16.4 µM. For the same molecule, the result with DNA [2] and in the experiment with DNA [3] was inactive. Moreover, the inhibition in experiment [1] was 81 to 120%.
With `O=C1c2cccnc2C(=O)c2c1c(C(=O)OCCCN1CCOCC1)c1c(Cl)cccn21`, the GI50 in the experiment on HCT-116 came to 19.1 µM; in the experiment with Huh-7, 28.4 µM; with A549 it was 37.5 µM; in the experiment with CCRF-CEM it was 68.6 µM; with DU-145, 29.1 µM. The inhibition in experiment [1] was less than 40%.
Turning to `O=C1c2cccnc2C(=O)c2c1c(C(=O)OCCN1CCCC1)c1c(Cl)cccn21`, the GI50 with HCT-116 turned out to be 10.2 µM; in the experiment with Huh-7, 2.25 µM; with A549, 5.39 µM; with CCRF-CEM it was 48.2 µM; with DU-145, 1.58 µM. For the same molecule, in experiment [1], the inhibition was less than 40%.
In the case of `O=C1c2cccnc2C(=O)c2c1c(C(=O)OCCCN1CCCC1)c1c(F)cccn21`, the GI50 is 0.029 µM in the experiment on HCT-116; 0.11 µM with Huh-7; 0.08 µM in the experiment with A549; 0.51 µM in the experiment on CCRF-CEM; 0.092 µM in the experiment with DU-145. The inhibition in experiment [1] was in the range of 41 to 80%.
As to `CCOC(=O)c1c2c(n3ccc(NC(=O)CCN4CCCC4)cc13)C(=O)c1ncccc1C2=O`, the GI50 with HCT-116 was determined as 1.9 µM; with Huh-7 it was 1.8 µM; in the experiment on A549, 29.3 µM; in the experiment on CCRF-CEM it was 0.54 µM; in the experiment on DU-145, 0.7 µM. Moreover, the inhibition in experiment [1] fell in the range of 41 to 80%.
For `CN1CCN(CCCOC(=O)c2c3c(n4cccc(F)c24)C(=O)c2ncccc2C3=O)CC1`, the GI50 in the experiment with HCT-116 stood at 0.044 µM; with Huh-7 it was 0.042 µM; in the experiment with A549, 0.021 µM; in the experiment with CCRF-CEM, 0.32 µM; in the experiment on DU-145, 0.073 µM. The inhibition in experiment [1] was 41 to 80%.
